Test results reported in ChEMBL document CHEMBL4342470, “Detection of Active Granzyme A in NK92 Cells with Fluorescent Activity-Based Probe” (J Med Chem, 2020).
Values belong to the compound of their own block, whether it stands above or below them. Activity calls are given as the source filed them. The rule behind the calls is not given here. Non-standard residues stand in square brackets, D forms with d. Residues, ends and D or L forms follow the SMILES beside them. ξ: configuration not given here. *: point of attachment. Phe(4-guanidino) = N=C(N)Nc1ccc(C[C@H](N)C(=O)O)cc1; Oic(3aξ,7aξ) = O=C(O)[C@@H]1CC2CCCCC2N1; Phe(4-F) = N[C@@H](Cc1ccc(F)cc1)C(=O)O; ACC = NC(=O)Cc1cc(=O)oc2cc(N*)ccc12; Met(O) = CS(=O)CC[C@H](N)C(=O)O; Tic = O=C(O)[C@@H]1Cc2ccccc2CN1

Experiments:
[1] = molecular target: T1, Granzyme A (Homo sapiens) (UniProt P12544); assay: Inhibition of Granzyme A (unknown origin) expressed in Pichia pastoris assessed as second- order inhibition rate constant (Kobs/I ratio) pre-incubated with SK15 substrate for 15 mins before enzyme addition by spectrofluorometry
T1 sequence (whole entry): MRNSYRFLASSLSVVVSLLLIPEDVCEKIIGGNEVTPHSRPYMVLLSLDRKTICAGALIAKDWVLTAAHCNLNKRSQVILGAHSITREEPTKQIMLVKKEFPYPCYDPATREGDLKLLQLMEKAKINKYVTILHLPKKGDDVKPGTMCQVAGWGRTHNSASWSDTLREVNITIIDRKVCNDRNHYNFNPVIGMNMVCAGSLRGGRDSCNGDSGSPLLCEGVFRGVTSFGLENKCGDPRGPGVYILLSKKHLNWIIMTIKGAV
Procedure, shortened: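 Recombinant GrA at 350 nM, pre-warmed at 37 °C, added to SK15 substrate that had been preincubated 15 min at 37 °C with varied inhibitor or probe (inhibitor range 714–333 nM, SK15 10 μM). Tris/NaCl/CaCl2/Tween-20 buffer, pH 7.5. AMC-type fluorescence at 355/460 nm under pseudo-first-order conditions to give kobs/I. Mean of at least three experiments with standard deviation.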

[2] = molecular target: T2, Granzyme K (Homo sapiens) (UniProt P49863); assay: Inhibition of Granzyme K (unknown origin) expressed in Pichia pastoris using GrKref substrate by spectrofluorometry relative to control; settings: concentration not given here
T2 sequence (whole entry): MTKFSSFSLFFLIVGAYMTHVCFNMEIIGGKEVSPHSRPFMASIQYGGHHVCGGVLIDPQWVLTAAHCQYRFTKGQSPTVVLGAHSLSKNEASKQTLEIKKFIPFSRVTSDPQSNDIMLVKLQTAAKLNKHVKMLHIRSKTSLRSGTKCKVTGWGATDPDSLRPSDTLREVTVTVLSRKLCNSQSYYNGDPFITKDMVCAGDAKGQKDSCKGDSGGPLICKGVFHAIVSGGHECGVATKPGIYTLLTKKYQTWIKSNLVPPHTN
Procedure, shortened: (§1)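 Each enzyme preincubated 30 min at 37 °C with 10 μM compound, then its matched ACC substrate added (SK15 for GrA, GrKref, GrBref, Ac-KVPL-ACC for GrM, and the PR3 and hNE substrates). Enzyme levels: GrK 488 nM, GrB 18 nM, GrM 74 nM, hNE 3.3 nM, PR3 3.4 nM. Reference substrates at 200 μM. Fluorescence read at 355/460 nm; residual activity relative to an untreated enzyme control.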

[3] = molecular target: T3, Neutrophil elastase (Homo sapiens) (UniProt P08246); assay: Inhibition of human neutrophil elastase expressed in Pichia pastoris using Ac-Arg(NO)2-Glu(Bzl)-Oic-Abu-ACC substrate by spectrofluorometry relative to control; procedure, shortened: as §1
T3 sequence (whole entry): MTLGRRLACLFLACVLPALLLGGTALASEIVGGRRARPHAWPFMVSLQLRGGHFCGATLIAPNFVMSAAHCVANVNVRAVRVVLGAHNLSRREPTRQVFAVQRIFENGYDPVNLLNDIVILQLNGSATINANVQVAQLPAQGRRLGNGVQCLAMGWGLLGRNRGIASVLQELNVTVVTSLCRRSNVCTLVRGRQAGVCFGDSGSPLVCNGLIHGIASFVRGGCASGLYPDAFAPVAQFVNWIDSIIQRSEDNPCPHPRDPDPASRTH

[4] = molecular target: T4, Granzyme M (Homo sapiens) (UniProt P51124); assay: Inhibition of Granzyme M (unknown origin) expressed in Pichia pastoris using Ac-Lys-Val-Pro-Leu-ACC substrate by spectrofluorometry relative to control; procedure, shortened: as §1
T4 sequence (whole entry): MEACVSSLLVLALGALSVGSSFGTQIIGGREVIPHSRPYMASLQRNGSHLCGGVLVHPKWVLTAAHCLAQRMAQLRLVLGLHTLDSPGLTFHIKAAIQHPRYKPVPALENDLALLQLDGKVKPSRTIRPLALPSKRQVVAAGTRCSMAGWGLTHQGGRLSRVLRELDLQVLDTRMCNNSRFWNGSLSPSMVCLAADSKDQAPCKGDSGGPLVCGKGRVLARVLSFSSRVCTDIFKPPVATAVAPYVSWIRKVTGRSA

[5] = molecular target: T5, Myeloblastin (Homo sapiens) (UniProt P24158); assay: Inhibition of PR3 (unknown origin) expressed in Pichia pastoris using Ac-Glu(O-Bzl)-Lys(Ac)-Hyp(Bzl)-Nva-ACC substrate by spectrofluorometry relative to control; procedure, shortened: as §1
T5 sequence (whole entry): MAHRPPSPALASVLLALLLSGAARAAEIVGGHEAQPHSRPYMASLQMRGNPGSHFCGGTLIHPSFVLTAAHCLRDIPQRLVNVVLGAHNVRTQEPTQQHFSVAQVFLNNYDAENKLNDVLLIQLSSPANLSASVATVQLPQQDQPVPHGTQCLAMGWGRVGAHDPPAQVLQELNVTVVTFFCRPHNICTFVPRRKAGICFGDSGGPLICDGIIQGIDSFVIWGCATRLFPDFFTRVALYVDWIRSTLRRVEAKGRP

[6] = molecular target: T1, Granzyme A (Homo sapiens); assay: Inhibition of Granzyme A (unknown origin) expressed in Pichia pastoris using SK15 substrate by spectrofluorometry relative to control; procedure, shortened: as §1
[7] = molecular target: Granzyme B (Homo sapiens) (UniProt P10144); assay: Inhibition of Granzyme B (unknown origin) expressed in Pichia pastoris using GrBref substrate by spectrofluorometry relative to control; procedure, shortened: as §1
Granzyme B (Homo sapiens), sequence (P10144 whole entry): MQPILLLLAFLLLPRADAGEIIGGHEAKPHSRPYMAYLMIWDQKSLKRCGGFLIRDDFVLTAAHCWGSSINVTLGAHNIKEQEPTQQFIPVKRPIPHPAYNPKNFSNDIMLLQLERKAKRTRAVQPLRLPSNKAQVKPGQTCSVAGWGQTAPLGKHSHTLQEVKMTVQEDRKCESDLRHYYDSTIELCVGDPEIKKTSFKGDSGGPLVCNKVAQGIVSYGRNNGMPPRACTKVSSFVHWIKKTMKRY

[8] = molecular target: T1, Granzyme A (Homo sapiens); assay: Substrate activity at Granzyme A (unknown origin) expressed in Pichia pastoris incubated for 30 mins by fluorescence based assay
[9] = molecular target: Granzyme B (Homo sapiens) (UniProt P10144); assay: Substrate activity at Granzyme B (unknown origin) expressed in Pichia pastoris assessed as compound hydrolysis at 200 uM incubated for 30 mins by fluorescence based assay relative to control
[10] = molecular target: T1, Granzyme A (Homo sapiens); assay: Binding affinity to Granzyme A (unknown origin) expressed in Pichia pastoris assessed as appearance of fluorescent 35 kDa species at enzyme to probe ratio was 1:1 incubated for 5 mins by SDS-PAGE based in-gel detection method
Procedure, shortened: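 Recombinant GrA (Pichia pastoris) at 250 nM with 250 nM Cy5 probe (1:1) in Tris/NaCl/CaCl2/Tween-20 buffer pH 7.5, 37 °C, for 0–120 min. Reduced in SDS/DTT at 95 °C, run on 4–12% Bis-Tris SDS-PAGE, transferred to nitrocellulose, fluorescence read at 658 nm.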

[11] = molecular target: T1, Granzyme A (Homo sapiens); assay: Binding affinity to Granzyme A active form (unknown origin) expressed in Pichia pastoris at 500 nM in presence of 1 uM methyl 4-[(3S)-3-[[2-[(2S)-2-[(1-diphenoxyphosphoryl-4-guanidinobutyl)carbamoyl]-2,3,3a,4,5,6,7,7a-octahydroindol-1-yl]-2-oxoethyl]carbamoyl]-3,4-dihydro-1H-isoquinolin-2-yl]-4-oxobutanoate by Western blot analysis
Procedure, shortened: (§2)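 Active GrA or proenzyme diluted to 250 nM final in pH 7.5 assay buffer, with or without 1 h preincubation with 1 μM diphenyl phosphonate inhibitor at 37 °C. Probe added at 500 nM final for another 1 h, then SDS/DTT, SDS-PAGE and transfer. Probe read at 658 nm, anti-GrA rabbit monoclonal with Alexa 488 secondary.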

[12] = molecular target: T1, Granzyme A (Homo sapiens); assay: Binding affinity to Granzyme A (unknown origin) expressed in Pichia pastoris assessed as minimum concentration needed for GrA labeling at enzyme to probe ratio was 1:1 incubated for 5 to 30 mins by SDS-PAGE based in-gel detection method
Procedure, shortened: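 Recombinant GrA (Pichia pastoris), 250 nM, with probe at 10–500 nM for 30 min at 37 °C in pH 7.5 Tris/NaCl/CaCl2/Tween-20 buffer. SDS/DTT reduction, 4–12% Bis-Tris SDS-PAGE, transfer, and probe fluorescence at 658 nm, used to estimate the lowest labeling concentration.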

[13] = molecular target: T1, Granzyme A (Homo sapiens); assay: Binding affinity to Granzyme A zymogen form (unknown origin) expressed in Pichia pastoris by Western blot analysis; procedure, shortened: as §2
[14] = molecular target: T1, Granzyme A (Homo sapiens); assay: Binding affinity to Granzyme A zymogen form (unknown origin) expressed in Pichia pastoris at 500 nM in presence of 1 uM compound 3 by Western blot analysis; procedure, shortened: as §2
[15] = molecular target: T1, Granzyme A (Homo sapiens); assay: Binding affinity to Granzyme A in human NK92 cells at 1 uM treated 1 hr after GrA covalent inhibitor methyl 4-[(3S)-3-[[2-[(2S)-2-[(1-diphenoxyphosphoryl-4-guanidinobutyl)carbamoyl]-2,3,3a,4,5,6,7,7a-octahydroindol-1-yl]-2-oxoethyl]carbamoyl]-3,4-dihydro-1H-isoquinolin-2-yl]-4-oxobutanoate dosing and measured 30 mins to 2 hrs post dose by SDS-PAGE analysis; format: cell-based
[16] = molecular target: T1, Granzyme A (Homo sapiens); assay: Binding affinity to Granzyme A active form (unknown origin) expressed in Pichia pastoris by Western blot analysis; procedure, shortened: as §2
[17] = molecular target: T1, Granzyme A (Homo sapiens); assay: Binding affinity to Granzyme A in human NK92 cells at 250 nM to 2 uM incubated for 1 hr by SDS-PAGE based in-gel detection assay; format: cell-based
[18] = molecular target: T1, Granzyme A (Homo sapiens); assay: Binding affinity to Granzyme A in human NK92 cells at 1 uM measured 30 mins to 2 hrs post dose by SDS-PAGE analysis; format: cell-based

Compound: COC(=O)CCC(=O)N1Cc2ccccc2C[C@H]1C(=O)NCC(=O)N1C2CCCCC2C[C@H]1C(=O)NC(CCCNC(=N)N)P(=O)(Oc1ccccc1)Oc1ccccc1 (some centres undefined)
Ratio [1]: 171000 s⁻¹ M⁻¹ | inhibition [2]: < 20% | inhibition ([3]; concentration not given here): < 20% | inhibition ([4]; concentration not given here): < 20% | inhibition ([5]; concentration not given here): < 20% | inhibition ([6]; concentration not given here): < 20% | inhibition ([7]; concentration not given here): < 20%

Activity [8]: Active
Compound: CC(=O)N[C@@H](CC[S+](C)[O-])C(=O)NCC(=O)N[C@@H](Cc1ccc(F)cc1)C(=O)N[C@@H](Cc1ccc(NC(=N)N)cc1)C(=O)Nc1ccc2c(CC(N)=O)cc(=O)oc2c1 (some centres undefined) (Ac-[Met(O)]G[Phe(4-F)][Phe(4-guanidino)]-{ACC})

Activity [8]: Active
Compound: CC[C@H](C)[C@H](NC(C)=O)C(=O)NCC(=O)N1C2CCCCC2C[C@H]1C(=O)N[C@@H](Cc1ccc(NC(=N)N)cc1)C(=O)Nc1ccc2c(CC(N)=O)cc(=O)oc2c1 (some centres undefined) (Ac-IG[Oic(3aξ,7aξ)][Phe(4-guanidino)]-{ACC})

Activity [8]: Active
Compound: CC(=O)N1Cc2ccccc2C[C@H]1C(=O)N[C@@H](CCc1nc2ccccc2s1)C(=O)N1C2CCCCC2C[C@H]1C(=O)N[C@@H](Cc1ccc(NC(=N)N)cc1)C(=O)Nc1ccc2c(CC(N)=O)cc(=O)oc2c1 (some centres undefined)

Activity [8]: Active | Activity [9]: Active
Compound: CC[C@H](C)[C@H](NC(C)=O)C(=O)NCC(=O)N1C2CCCCC2C[C@H]1C(=O)N[C@@H](CCCNC(=N)N)C(=O)Nc1ccc2c(CC(N)=O)cc(=O)oc2c1 (stereo partly drawn) (Ac-IG[Oic(3aξ,7aξ)]R-{ACC})

Activity [8]: Active
Compound: CC(=O)N1Cc2ccccc2C[C@H]1C(=O)NCC(=O)N1C2CCCCC2C[C@H]1C(=O)N[C@@H](Cc1ccc(NC(=N)N)cc1)C(=O)Nc1ccc2c(CC(N)=O)cc(=O)oc2c1 (some centres undefined) (Ac-[Tic]G[Oic(3aξ,7aξ)][Phe(4-guanidino)]-{ACC})

Compound: CN1\C(=C/C=C/C=C/C2N(CCCCCC(=O)NCCCCCC(=O)N3Cc4ccccc4C[C@H]3C(=O)NCC(=O)N3C4CCCCC4C[C@H]3C(=O)NC(CCCNC(=N)N)P(=O)(Oc3ccccc3)Oc3ccccc3)c3ccccc3C2(C)C)C(C)(C)c2ccccc21 (some centres undefined)
Activity [10]: Active | Activity [11]: inactive | Ratio [1]: 3520 s⁻¹ M⁻¹ | inhibition [2]: 3% | inhibition [3]: inactive | inhibition [4]: inactive | MEC [12]: 50 nM | Activity [13]: inactive | inhibition [5]: inactive | Activity [14]: inactive | Activity [15]: inactive | inhibition [6]: inactive | Activity [16]: Active | inhibition [7]: inactive | Activity [17]: Active | Activity [18]: Active
